Data on six molecules can be found in ChEMBL document CHEMBL1131833, “Synthesis and cytotoxic activity of N-(2-pyridylsulfenyl)urea derivatives. A new class of potential antineoplastic agents” (Bioorg Med Chem Lett, 1999).

The structures appear in SMILES notation. A value given as a limit tells only on which side of the number the result lay.

Type in all cases: functional, cell-based
The test system of experiment [1] is MEL-AC cell line. The experiment is described as follows: Cytotoxicity against MEL-AC melanoma cell line. Conditions: Homo sapiens. The method, boiled down: (§1)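 Growth inhibition read by cell counting after 3 days of continuous exposure to 100, 10, 1, 0.1 or 0.01 µM compound. Parallel cultures counted daily to confirm exponential growth. IC50 from the counts; where inhibition stayed low across the range, reported as > highest tested concentration.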

Experiment [2] has as its system HT-29. Briefly: Cytotoxicity against HT-29 colon carcinoma cell line. Conditions: Homo sapiens. In short, it runs like this:
as §1

For experiment [3], the system named is K562. Briefly: Cytotoxicity against K-562 myelocytic leukemia cell line. Conditions: Homo sapiens. The method, boiled down: as §1
Experiment [4] relates to CCRF-CEM. The experiment is described as follows: Cytotoxicity against CCRF-CEM lymphocytic leukemia cell line. Conditions: Homo sapiens. In short, it runs like this:
as §1

For experiment [5], the species on record is Homo sapiens. The experiment is described as follows: Cytotoxicity against normal PMBC cells in clonogenic assay. In short, it runs like this:
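Human peripheral blood mononuclear cells at 2.0-2.5 ×10^6 cells/mL in Iscove's medium. Clonogenic methylcellulose culture (0.9% final) with 30% fetal calf serum, 10% PHA-LCM and 6 U recombinant human erythropoietin plus compound, 14 days at 37°C. Colonies counted; at least 3 independent experiments, each in triplicate, per compound and concentration.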

Experiment [6] concerns Calu-1. Briefly: Cytotoxicity against HTB-54 lung carcinoma cell line. The conditions noted are these: Homo sapiens. In short, it runs like this:
as §1

In general, IC50 refers to the concentration at which inhibition is half-maximal. Regarding `CCOC(=O)c1cccnc1SNC(=O)Nc1ncccn1`, the IC50 was found to be 34 µM in experiment [1]; 4.8 µM in experiment [2]; 1 µM in experiment [3]; 15 µM in experiment [4]; 13.6 µM in experiment [5]; 1.8 µM in experiment [6].
On to `CCOC(=O)c1cccnc1S(=O)(=O)NC(=O)Nc1ccc(Cl)cc1`, for which the IC50 in experiment [1] is above 100 µM; in experiment [2], above 100 µM; in experiment [3] it was 14 µM; in experiment [4], 4.3 µM; in experiment [6], above 100 µM.
Turning to `CCOC(=O)c1cccnc1S(=O)(=O)NC(=O)Nc1ncccn1`, the IC50 is 1.2 µM in experiment [1]; above 100 µM in experiment [2]; 53 µM in experiment [3]; 3.5 µM in experiment [4]; 1.6 µM in experiment [6].
In the same order, the values of `CCOC(=O)c1cccnc1SNC(=O)Nc1nc(OC)cc(OC)n1` are 43 µM, 96 µM, 43 µM, 0.7 µM and 74 µM.
For `CCOC(=O)c1cc([N+](=O)[O-])cnc1SNC(=O)Nc1ncccn1` the same measures were 0.2 µM, above 100 µM, 0.2 µM, 1.5 µM and 14 µM.
With `COc1cccc2c1C(=O)c1c(O)c3c(c(O)c1C2=O)C[C@@](O)(C(=O)CO)C[C@@H]3O[C@H]1C[C@H](N)[C@H](O)[C@H](C)O1` [DOXORUBICIN], the IC50 was found to be 1.2 µM in experiment [1]; 0.7 µM in experiment [2]; 1 µM in experiment [3]; 39.4 µM in experiment [5]; 1.1 µM in experiment [6].
